Experimental data as given in ChEMBL document CHEMBL1142170, “Mechanism of activation of beta-D-2'-deoxy-2'-fluoro-2'-c-methylcytidine and inhibition of hepatitis C virus NS5B RNA polymerase” (Antimicrob Agents Chemother, 2007).
Calls of active or inactive are those of the source. The calls are words filed in the database; no cut-off is given here.

Key:
Hepacivirus hominis [1] = assay: Ratio of Kcat to Km for HCV NS5B RNA polymerase S282T mutant
In short: (§1)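 Steady-state assay with purified 21-aa C-terminally truncated HCV NS5B (S282T) on minus-IRES RNA template. Conditions: 50 mM HEPES pH 7.5, 1 mM MgCl2, 0.75 mM MnCl2, 2 mM DTT, [α-32P]UTP tracer, 27°C. One NTP varied, other three held at saturating levels. Rates came from product time courses; products were dot-blotted on Hybond N+ and counted by scintillation.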

Hepacivirus hominis [2] = assay: Activity of HCV NS5B RNA polymerase assessed as incorporation of 32P-UMP into RNA
In short: (§2)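 Recombinant C-terminal 21-aa truncated HCV NS5B on minus IRES RNA template, 50 mM HEPES pH 7.5, 1 mM MgCl2, 0.75 mM MnCl2, 2 mM DTT, [α-32P]UTP, 27°C. One NTP varied, other three fixed at saturating levels. Aliquots quenched with EDTA/NaCl/citrate, product retained on Hybond N+ membrane, counted by scintillation. Rates from time-course slopes, fit for steady-state parameters.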

Hepacivirus hominis [3] = assay: Ratio of Kcat to Km for HCV NS5B RNA polymerase; in short: as §2
[4] = tested on: RNA-directed RNA polymerase (Hepacivirus hominis), O39930 [S282T]; assay: Ratio of Ki to Km for HCV NS5B RNA polymerase S282T mutant
In short: (§3)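 Purified 21-aa C-terminally truncated NS5B (S282T; wild type for comparison) on minus-IRES template, run in 50 mM HEPES pH 7.5 with 1 mM MgCl2, 0.75 mM MnCl2, 2 mM DTT and [α-32P]UTP at 27°C. Natural substrate and inhibitor were both varied against fixed remaining NTPs (UTP 10 μM, others 100 μM). Product was membrane-captured and counted. Ki was obtained by fitting a competitive inhibition equation.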

Hepacivirus hominis [5] = assay: Inhibition of HCV NS5B RNA polymerase assessed as incorporation of 32P-UMP into RNA
In short: (§4)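 Steady-state Ki against truncated NS5B (wild-type and S282T) on minus IRES template, 27°C, HEPES pH 7.5 with Mg2+/Mn2+/DTT and [α-32P]UTP. For ATP analog, UTP 10, GTP and CTP 100 μM, ATP and inhibitor varied. For CTP analogs, UTP 10, ATP and GTP 100 μM, CTP and inhibitor varied. Membrane-bound product counted, rates fit to competitive inhibition.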

Hepacivirus hominis [6] = assay: Ratio of Ki to Km for HCV NS5B RNA polymerase; in short: as §4
Hepacivirus hominis [7] = assay: Ratio of Ki/Km of HCV NS5B RNA polymerase S282T mutant to Ki/Km of HCV NS5B RNA polymerase; in short: as §3
Hepacivirus hominis [8] = assay: Inhibition of HCV NS5B RNA polymerase S282T mutant assessed as incorporation of 32P-UMP into RNA; in short: as §3
[9] = target: T1, Uridine-cytidine kinase 1 (Homo sapiens) (UniProt Q9HA47); assay: Ratio of Kcat to Km for UCK1 activity expressed in Huh7 cells; format: cell-based; settings: Huh-7
T1 sequence (whole entry): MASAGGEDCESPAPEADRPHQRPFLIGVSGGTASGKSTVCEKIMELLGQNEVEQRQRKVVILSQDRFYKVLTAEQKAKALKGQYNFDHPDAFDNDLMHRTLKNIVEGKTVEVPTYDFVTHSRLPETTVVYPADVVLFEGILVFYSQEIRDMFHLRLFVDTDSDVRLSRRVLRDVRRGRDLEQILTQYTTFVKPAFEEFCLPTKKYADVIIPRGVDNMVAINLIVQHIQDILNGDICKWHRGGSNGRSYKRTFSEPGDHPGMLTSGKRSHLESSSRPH
In short: (§5)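 His-tagged human UCK-1 cloned from Huh-7 cells, assayed at 25°C by pyruvate kinase/lactate dehydrogenase coupling, NADH oxidation at 340 nm. Buffer 64 mM Tris-HCl pH 7.5, 1 mM ATP, Mg2+, phosphoenolpyruvate. Enzyme 41 nM, or 410 nM for 2′-C-methyl cytidines. Substrate concentration varied. Steady-state parameters reported as mean ± SD.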

[10] = target: T1, Uridine-cytidine kinase 1 (Homo sapiens); assay: Activity of human UCK1 expressed in Huh7 cells assessed as phosphorylation by coupled enzyme assay; format: cell-based; settings: Huh-7; in short: as §5
[11] = target: T1, Uridine-cytidine kinase 1 (Homo sapiens); assay: Ratio of Kcat to Km for UCK1 activity expressed in Huh7 cells up to 3 mM; format: cell-based; settings: Huh-7; in short: as §5
[12] = target: T1, Uridine-cytidine kinase 1 (Homo sapiens); assay: Activity of human UCK1 expressed in Huh7 cells assessed as phosphorylation up to 3 mM by coupled enzyme assay; format: cell-based; settings: Huh-7; in short: as §5
[13] = tested on: Nc1ccn([C@@H]2O[C@H](CO)[C@@H](O)C2(F)F)c(=O)n1; settings: Homo sapiens; HepG2
[14] = tested on: Nc1ccn([C@@H]2O[C@H](CO)[C@@H](O)[C@H]2F)c(=O)n1; settings: Homo sapiens; HepG2
[15] = tested on: C[C@@]1(O)[C@H](O)[C@@H](CO)O[C@H]1n1ccc(N)nc1=O; settings: Homo sapiens; HepG2
[16] = tested on: C[C@@H]1[C@H](O)[C@@H](CO)O[C@H]1n1ccc(N)nc1=O; settings: Homo sapiens; HepG2
[17] = tested on: C[C@@]1(F)[C@H](O)[C@@H](CO)O[C@H]1n1ccc(N)nc1=O; settings: Homo sapiens; HepG2
[18] = tested on: Nc1ccn([C@@H]2O[C@H](CO)[C@@H](O)C2(F)F)c(=O)n1; settings: Homo sapiens; HepG2; remark: listed apart in the source
[19] = tested on: Nc1ccn([C@@H]2O[C@H](CO)[C@@H](O)[C@H]2F)c(=O)n1; settings: Homo sapiens; HepG2; remark: listed apart in the source
[20] = tested on: C[C@@]1(O)[C@H](O)[C@@H](CO)O[C@H]1n1ccc(N)nc1=O; settings: Homo sapiens; HepG2; remark: listed apart in the source
[21] = tested on: C[C@@H]1[C@H](O)[C@@H](CO)O[C@H]1n1ccc(N)nc1=O; settings: Homo sapiens; HepG2; remark: listed apart in the source
[22] = tested on: C[C@@]1(F)[C@H](O)[C@@H](CO)O[C@H]1n1ccc(N)nc1=O; settings: Homo sapiens; HepG2; remark: listed apart in the source
[23] = tested on: O=c1ccn([C@@H]2O[C@H](COP(=O)(O)OP(=O)(O)OP(=O)(O)O)[C@@H](O)[C@H]2O)c(=O)[nH]1; assay: (§6) Activity of HCV NS5B RNA polymerase S282T assessed as incorporation of 32P-UMP into RNA; settings: Hepacivirus hominis; in short: as §1
[24] = tested on: Nc1nc2c(c(=O)[nH]1)NCN2[C@@H]1O[C@H](COP(=O)(O)OP(=O)(O)OP(=O)(O)O)[C@@H](O)[C@H]1O; assay: as §6; settings: Hepacivirus hominis; in short: as §1
[25] = tested on: Nc1ccn([C@@H]2O[C@H](COP(=O)(O)OP(=O)(O)OP(=O)(O)O)[C@@H](O)[C@H]2O)c(=O)n1; assay: as §6; settings: Hepacivirus hominis; in short: as §1
[26] = tested on: Nc1ncnc2c1ncn2[C@@H]1O[C@H](COP(=O)(O)OP(=O)(O)OP(=O)(O)O)[C@@H](O)[C@H]1O; assay: as §6; settings: Hepacivirus hominis; in short: as §1
HepG2 [27] = assay: Activity of human NDPK expressed in HepG2 cells assessed as phosphorylation by coupled enzyme assay; format: cell-based
In short: (§7)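 Human NDPK cloned from HepG2 cells, 216 nM, 37°C, with 1 mM ATP in Tris-HCl pH 7.5 coupled to pyruvate kinase/lactate dehydrogenase. NADH oxidation read at 340 nm. Diphosphate substrate concentration varied, Km and kcat as mean ± SD.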

HepG2 [28] = assay: Ratio of Kcat to Km for NDPK activity expressed in HepG2 cells; format: cell-based; settings: Homo sapiens; in short: as §7
[29] = target: T1, Uridine-cytidine kinase 1 (Homo sapiens); assay: Ratio of Kcat to Km for UCK1 activity expressed in Huh7 cells up to 1 mM; format: cell-based; settings: Huh-7; in short: as §5
[30] = target: T1, Uridine-cytidine kinase 1 (Homo sapiens); assay: Activity of human UCK1 expressed in Huh7 cells assessed as phosphorylation up to 1 mM by coupled enzyme assay; format: cell-based; settings: Huh-7; in short: as §5

Deoxycytidine kinase (Homo sapiens), P27707, sequence (P27707 whole entry): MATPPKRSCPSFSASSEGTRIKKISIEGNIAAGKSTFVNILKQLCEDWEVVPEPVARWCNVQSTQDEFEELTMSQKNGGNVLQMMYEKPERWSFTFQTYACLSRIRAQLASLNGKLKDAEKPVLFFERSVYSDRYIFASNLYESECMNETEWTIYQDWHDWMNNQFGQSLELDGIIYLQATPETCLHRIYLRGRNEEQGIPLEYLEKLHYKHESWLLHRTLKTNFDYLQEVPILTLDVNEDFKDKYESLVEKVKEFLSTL

Molecule: Nc1ncnc2c1ncn2[C@@H]1O[C@H](COP(=O)(O)OP(=O)(O)OP(=O)(O)O)[C@@H](O)[C@H]1O
- kcat/Km (Hepacivirus hominis [1]): 0.00064 µM⁻¹ min⁻¹
- Km (Hepacivirus hominis [2]): 2.7 µM
- kcat (Hepacivirus hominis [2]): 0.002 min⁻¹
- kcat/Km (Hepacivirus hominis [3]): 0.00074 µM⁻¹ min⁻¹

Molecule: C[C@@]1(F)[C@H](O)[C@@H](COP(=O)(O)OP(=O)(O)OP(=O)(O)O)O[C@H]1n1ccc(N)nc1=O
- Ki/Km [4]: 0.93
- Km (Hepacivirus hominis [5]): 13.7 µM
- Ki/Km (Hepacivirus hominis [6]): 0.31
- Ratio (Hepacivirus hominis [7]): 3
- Km (Hepacivirus hominis [8]): 2.7 µM

Molecule: Nc1ccn([C@@H]2O[C@H](COP(=O)(O)OP(=O)(O)OP(=O)(O)O)[C@@H](O)[C@H]2O)c(=O)n1
- kcat/Km (Hepacivirus hominis [1]): 7.9e-05 µM⁻¹ min⁻¹
- Km (Hepacivirus hominis [2]): 13.7 µM
- kcat (Hepacivirus hominis [2]): 0.00152 min⁻¹
- kcat/Km (Hepacivirus hominis [3]): 0.00011 µM⁻¹ min⁻¹

Molecule: C[C@@]1(O)[C@H](O)[C@@H](COP(=O)(O)OP(=O)(O)OP(=O)(O)O)O[C@H]1n1ccc(N)nc1=O
- Ki/Km [4]: 1.4
- Km (Hepacivirus hominis [5]): 13.7 µM
- Ki/Km (Hepacivirus hominis [6]): 0.12
- Ratio (Hepacivirus hominis [7]): 12
- Km (Hepacivirus hominis [8]): 2.7 µM

Molecule: C[C@@]1(O)[C@H](O)[C@@H](CO)O[C@H]1n1ccc(N)nc1=O
- Activity [9]: inactive
- Activity [10]: inactive

Molecule: C[C@@]1(F)[C@H](O)[C@@H](CO)O[C@H]1n1ccc(N)nc1=O
- Activity [11]: inactive
- Activity [12]: inactive
- Activity [9]: inactive
- Activity [10]: inactive

Molecule: C[C@@]1(O)[C@H](O)[C@@H](COP(=O)(O)OP(=O)(O)OP(=O)(O)O)O[C@H]1n1cnc2c(N)ncnc21
- Ki/Km [4]: 84
- Km (Hepacivirus hominis [5]): 2.7 µM
- Ki/Km (Hepacivirus hominis [6]): 0.56
- Ratio (Hepacivirus hominis [7]): 150
- Km (Hepacivirus hominis [8]): 0.26 µM

Molecule: O=c1ccn([C@@H]2O[C@H](COP(=O)(O)OP(=O)(O)OP(=O)(O)O)[C@@H](O)[C@H]2O)c(=O)[nH]1
- kcat/Km (Hepacivirus hominis [1]): 0.00069 µM⁻¹ min⁻¹
- Km (Hepacivirus hominis [2]): 0.4 µM
- kcat (Hepacivirus hominis [2]): 0.00128 min⁻¹
- kcat/Km (Hepacivirus hominis [3]): 0.0032 µM⁻¹ min⁻¹

Molecule: Deoxycytidine kinase (Homo sapiens), P27707
- Km [13]: 1.4 µM
- kcat [13]: 0.038 s⁻¹
- Km [14]: 4.7 µM
- kcat [14]: 0.05 s⁻¹
- Km [15]: 914 µM
- kcat [15]: 0.011 s⁻¹
- Km [16]: 46.2 µM
- kcat [16]: 0.048 s⁻¹
- Km [17]: 81.2 µM
- kcat [17]: 0.016 s⁻¹
- kcat/Km [18]: 0.027 µM⁻¹ s⁻¹
- kcat/Km [19]: 0.011 µM⁻¹ s⁻¹
- kcat/Km [20]: 1.2e-05 µM⁻¹ s⁻¹
- kcat/Km [21]: 0.001 µM⁻¹ s⁻¹
- kcat/Km [22]: 0.00019 µM⁻¹ s⁻¹

Molecule: RNA-directed RNA polymerase (Hepacivirus hominis), O39930 S282T
- Km [23]: 0.18 µM
- kcat [23]: 0.000125 s⁻¹
- Km [24]: 5 µM
- kcat [24]: 0.000198 s⁻¹
- Km [25]: 2.7 µM
- kcat [25]: 0.000214 s⁻¹
- Km [26]: 0.26 µM
- kcat [26]: 0.000167 s⁻¹

Molecule: C[C@@]1(F)[C@H](O)[C@@H](COP(=O)(O)OP(=O)(O)O)O[C@H]1n1ccc(N)nc1=O
- Km (HepG2 [27]): 1380 µM
- kcat (HepG2 [27]): 21 s⁻¹
- kcat/Km (HepG2 [28]): 0.015 µM⁻¹ s⁻¹

Molecule: Nc1ccn([C@@H]2O[C@H](COP(=O)(O)OP(=O)(O)O)[C@@H](O)[C@H]2O)c(=O)n1
- Km (HepG2 [27]): 307 µM
- kcat (HepG2 [27]): 183 s⁻¹
- kcat/Km (HepG2 [28]): 0.6 µM⁻¹ s⁻¹

Molecule: Nc1ccn([C@H]2C[C@H](O)[C@@H](CO)O2)c(=O)n1
- Activity [29]: inactive
- Activity [30]: inactive
- Activity [9]: inactive
- Activity [10]: inactive
